In article PMC9051925 (RSC Advances, 2020):

Tests used:
[1] = DPPH˙ radical scavenging assay; conditions: read-out: DPPH˙ scavenging activity (EC50); 37 °C 30 min, OD 540 nm; mean ± SD
Summary of the method: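 Assay mixtures were 50 μL DPPH˙ working solution in ethanol plus 50 μL test compound in DMSO (sample solutions 0.02–20 mM). Ethanol replaced DPPH˙ in sample-control and blank wells. Mixtures were incubated at 37 °C for 30 min and read at OD 540 nm, in triplicate. Scavenging rate was calculated by formula. EC50 was derived by nonlinear regression from three independent experiments.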

L02 cells = experiment: MTT assay for H2O2-treated L02 cells; type: cell-based; conditions: Homo sapiens, L02, read-out: L02 cell viability after H2O2
Summary of the method: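 Cells were grown in RPMI-1640 with 10% FBS at 37 °C, 5% CO2. PC12 cells were seeded at 5 × 10^5 cells per mL and incubated 16 h; L02 cells at 1 × 10^5 cells per mL, 24 h. Test compound (final 10 μM, from 20 mM DMSO stock) or DMSO was added for 0.5 h. Then 10 μL H2O2 (1 mM in medium) or medium was added for 2 h, followed by MTT for 4 h.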

Row | EC50 [1] [µM] | SMILES | viability at 10 µM (L02 cells) [%]
1 | 50 ± 10 | O=C(O)c1cc(O)c(O)c(O)c1 [GA, gallic acid] | 37.8
2 | 230 ± 90 | O=C1O[C@H]([C@@H](O)CO)C(O)=C1O [VC, vitamin C] | –
